# Compound activity: PubChem BioAssay, Sanford-Burnham Center for Chemical Genomics
# mIAP act = mouse IAP activation | muIAP, CDP-Star luminescence, 30 min; active compounds read high; 1 = vehicle-only enzyme signal, 0 = enzyme-free wells | actives 0.24% (n = 330,000) | activation factor at 10 µM | AID 2805;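 active = activation factor of at least 2 at 20 µM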
#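 also added = chemiluminescent substrate CDP-Star | test system = mouse IAP enzyme | signal = chemiluminescence readout | compound = DMSO-dissolved test compounds | incubation = 30 min at room temperature | benchmarks = DMSO wells, no-enzyme wells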
# hIAP act = increases human intestinal alkaline phosphatase activity | purified human IAP, CDP-Star luminescence, 30 min; active compounds read high; 1 = vehicle-only enzyme, 0 = enzyme-free background | activation factor at 10 µM | actives 0.16% (n = 330,000);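 active = activation factor of the enzyme at least 2-fold when tested at 20 µM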
# Target sequence (P09923 whole entry, looked up): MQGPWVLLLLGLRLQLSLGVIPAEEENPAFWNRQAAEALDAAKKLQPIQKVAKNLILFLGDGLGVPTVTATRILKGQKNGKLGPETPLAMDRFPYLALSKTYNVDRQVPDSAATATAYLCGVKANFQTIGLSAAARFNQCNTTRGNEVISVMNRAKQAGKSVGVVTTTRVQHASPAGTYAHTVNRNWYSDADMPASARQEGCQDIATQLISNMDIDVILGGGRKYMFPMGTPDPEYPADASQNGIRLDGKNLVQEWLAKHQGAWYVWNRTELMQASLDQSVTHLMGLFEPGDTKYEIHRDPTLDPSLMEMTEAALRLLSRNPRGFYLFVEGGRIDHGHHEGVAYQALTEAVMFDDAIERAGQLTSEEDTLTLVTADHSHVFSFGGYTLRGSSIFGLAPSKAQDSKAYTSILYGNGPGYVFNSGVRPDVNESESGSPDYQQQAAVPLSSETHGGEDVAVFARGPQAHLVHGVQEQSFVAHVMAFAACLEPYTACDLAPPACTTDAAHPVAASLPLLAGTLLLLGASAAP
# mIAP block = mouse IAP inhibition; purified mouse IAP, CDP-Star luminescence, 30 min; inhibition, % at 10 µM; actives 0.2% (n = 330,000);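 active = inhibition of at least 40% at 10 µM in the primary screen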;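 also: plate controls were DMSO with enzyme for no effect and no enzyme wells for full effect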
# bIAP inhibitor = intestinal alkaline phosphatase (bovine) inhibition; inhibition, % at 20 µM; AID 1019; purified bovine IAP, CDP-star luminescence, 30 min; 190,000 tested, under 10 active;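 active = over 50% inhibition of intestinal alkaline phosphatase at 20 µM in the single-dose screen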
#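 Assay system – bovine IAP enzyme · Quantity – bovine IAP at 1/65,000,000 final dilution · Detection – CDP-star luminescence signal · Times – 30 min reaction at room temperature · Also added – CDP-star substrate at 30 µM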
# bIAP act = intestinal alkaline phosphatase (bovine) activation; AID 1016; actives 0.17% (n = 200,000); activation factor at 20 µM; purified bovine IAP, CDP-star luminescence, 30 min; active compounds read high; fold of DMSO-control signal, blank-subtracted;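 active = activation factor of 2 or more at 20 µM, a signal rise over negative controls twice the positive control's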
# hIAP inh = blocks human intestinal alkaline phosphatase. P09923. purified IAP, CDP-Star luminescence, 30 min. actives 0.12% (n = 330,000). AID 2544. inhibition, % at 10 µM;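 active = inhibition reaching a set limit with compound at 10 µM in the primary screen, cut at about 35% in these data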;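 also: plate controls were DMSO wells with enzyme for no effect and no-enzyme buffer wells for full effect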
# hIAP act confirm = human IAP activation confirmation | shares compounds with hIAP act | purified IAP, CDP-Star luminescence, 30 min; active compounds read low | activation (%Activity, negative = activation), % at 8.3 µM | actives 10% (n = 880) | AID 434926;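 active = at least twofold enzyme activation in any of six single-dose repeats, which the averaged readout prints as negative percent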
# Numbers without * were called inactive; i = inactive; x = not tested or not shown. In the library only some 0.72% were active in any assay of this set; here they are far more common.
SMILES,mIAP act,hIAP act,mIAP block,bIAP inhibitor,bIAP act,hIAP inh,hIAP act confirm
O=C(CCSc1ccc(F)cc1)NNC(=O)c1ccccc1Cl,1.1,1.17,-10.5,x,x,-17.1,x
COc1cccc(NC(=O)Nc2cc(C)ccc2OC)c1,1.26,0.754,-25.8,1.7,1,24.6,x
COc1ccc(C(=O)NCCCn2ccnc2)cc1,0.973,1.26,2.7,5.7,0.9,-26.3,x
COc1ccc(C(=O)N/C(=C\c2ccco2)C(=O)NCCCn2ccnc2)cc1,0.924,0.944,7.6,5.1,0.9,5.6,x
Cc1ccc2occ(/C=N/NC(=O)c3ccncc3)c(=O)c2c1,0.903,2.31*,9.7,x,x,-131.3,-30.7
O=C(Nc1ccc(OC(F)(F)F)cc1)NC1CCC(Oc2ccc(C(=O)O)cc2)CC1 (configuration not stated),1.33,3.8*,-33.4,x,x,-279.9,-35.0
CC(C)CCNC(=O)C1CCN(C(=O)N(C)C)CC1,1.05,0.534,-4.9,11.0,0.9,46.6*,88.2
COc1cc(F)c(C2=CC(=O)C[C@H](c3ccc(Cl)cc3)C2)cc1F,1.03,1.15,-3.5,x,x,-14.6,x
COC1=CC(=Cc2c(N)n3nc(CC(=O)N4CCOCC4)sc3nc2=O)C=C(OC)C1=O,0.854,0.582,14.6,x,x,41.8*,-39.1
Oc1ccc(N=Nc2c(O)ccc3ccccc23)cc1,0.678,0.553,32.2,40.8,0.6,44.7*,-91.9*
CCOc1ccc(C2NC(=O)C(C#N)=C(S)N2c2cccc(C)c2)cc1OC (configuration not stated),0.933,0.948,6.7,8.6,0.9,5.2,x
CCn1nnc(-c2ccc(N)cc2)n1,1.02,2.02*,-2.1,-7.4,1.1,-101.5,-22.0
Cc1cccc(C(=O)Nc2nnc(S(=O)(=O)N(C)Cc3ccco3)s2)c1,0.905,0.84,9.5,x,x,16.0,x
O=C(NCC1CCCCC1)c1ccc(F)cc1Cl,1.04,0.552,-4.2,x,x,44.8*,27.3
O=C(NCc1ccccn1)C(=O)N/N=C/c1ccccc1O,0.963,2.98*,3.7,x,x,-198.1,2.6
COc1ccc(NC(=O)C2CCN(Cc3cnn(-c4ccccc4)c3-n3cccc3)CC2)cc1OC,1.71,2*,-71.4,-225.4,3.3*,-100.0,-55.5
O=C(Nc1nonc1NC(=O)c1cccs1)c1cccs1,0.919,1.18,8.1,7.9,0.9,-17.5,x
COc1ccc(-n2nc(C(=O)NCC(=O)NCc3ccc(F)cc3)c3ccccc3c2=O)cc1,0.956,1.04,4.4,x,x,-4.1,x
CC(=O)OCC(=O)c1c[nH]c2ccccc12,0.975,0.885,2.5,-7.9,1.1,11.5,x
Cn1c(/C(C#N)=C(\O)c2ccc(Br)s2)nc2ccccc21,0.952,0.53,4.8,x,x,47.0*,27.4
COc1ccc(NC(=O)/C(C#N)=C\c2ccc(N3CCOCC3)o2)cc1,0.795,0.611,20.5,39.6,0.6,38.9*,2.5
COc1ccc(-c2ccc(OC)cc2C(=O)O)cc1,0.949,0.641,5.1,4.2,1,35.9*,15.3
O=C(NCCc1cccc(Cl)c1)c1ccc2c(c1)OCO2,0.964,0.968,3.6,x,x,3.2,x
CS(=O)(=O)c1cccc(NC(=O)C2CCCN2S(=O)(=O)c2ccc(F)cc2)c1 (configuration not stated),0.963,0.817,3.7,x,x,18.3,x
CCCNS(=O)(=O)c1ccc(CCC(=O)NCc2ccco2)cc1,0.99,2.41*,1.0,6.7,0.9,-141.3,11.0
SMILES,mIAP act,hIAP act,mIAP block,bIAP inhibitor,bIAP act,hIAP inh,hIAP act confirm
O=C(CSc1nc2ccccc2c(=O)n1Cc1ccco1)NCc1ccco1,0.833,0.836,16.7,-20.7,1.2,16.4,x
CCCSc1cc(NCCOC(=O)CCC)c([N+](=O)[O-])c2nonc12,0.827,0.907,17.3,x,0.4,9.3,x
O=C(NC1CC2CCC(C1)N2C(=O)NC1CCCCC1)NC12CC3CC(CC(C3)C1)C2 (configuration not stated),1.07,1.01,-7.2,-87.1,1.9,-1.3,x
CCn1nc(NS(=O)(=O)c2ccccc2)c2cc3cc(C)ccc3nc21,0.948,1.09,5.2,x,x,-8.7,x
O=C1c2[nH]nc(-c3ccccc3O)c2C(c2cccc(Cl)c2)N1Cc1ccco1 (configuration not stated),0.985,2.27*,1.5,-38.9,1.4,-127.5,3.9
CN(CC(=O)Nc1ccccc1Br)C(=O)CNC(=O)c1ccc(Oc2ccccc2)cc1,0.949,0.649,5.1,x,x,35.1*,-1.9
Cc1cc(NS(=O)(=O)c2ccc(NC(=O)C(C)Oc3ccc4c(C)cc(=O)oc4c3)cc2)no1 (configuration not stated),0.942,2.62*,5.8,3.0,1,-162.3,-23.1
O=S(=O)(Nc1ccc2c(c1)OCCO2)c1ccc(Br)s1,0.938,2.06*,6.2,12.1,0.9,-106.5,3.8
CCCCCC(=O)Cc1cc(O)cc2c1C(=O)Oc1cc(O)c(C(=O)O)c(CCCCC)c1O2,0.791,0.602,20.9,x,x,39.8*,-40.2
O=C(CCCSc1nc(-c2ccco2)cc(C(F)(F)F)n1)NCc1cccs1,0.951,0.628,4.9,7.3,0.9,37.2*,-29.3
OC(c1nc2ccccc2[nH]1)C(O)c1nc2ccccc2[nH]1 (configuration not stated),0.998,2.46*,0.2,x,x,-146.1,-3.9
Cc1nnc(SCC(=O)NCc2cccs2)n1-c1ccccc1,0.894,2.13*,10.6,8.1,0.9,-112.8,14.6
Cc1cc(SCC(=O)N/N=C/c2ccc(O)c(O)c2)c(C)cc1Br,0.843,1.15,15.7,13.5,0.9,-14.8,x
O=C(NCCO)c1nc(C(=O)c2ccccc2)c2ccccc2n1,0.893,1.23,10.7,x,x,-22.7,x
CCc1ccc(NC(=O)C2CCN(S(=O)(=O)c3ccc4c(c3)N(C(C)=O)CCO4)CC2)cc1,1.46,0.611,-46.3,x,x,38.9*,-37.3
Cc1cccc(-n2ncc3c(NCc4ccco4)ncnc32)c1,1.11,1.02,-11.5,8.5,0.9,-1.9,x
CCCCN1C(=O)/C(=C/C=C2\SCCN2C)SC1=S,0.753,0.557,24.7,28.0,0.7,44.3*,-4.5
COc1ccc(C2c3ccc(O)cc3Oc3ncn4nc(-c5ccncc5)nc4c32)cc1OC (configuration not stated),0.856,0.591,14.4,x,x,40.9*,3.7
O=C(Nc1ccccc1)c1ccc(S(=O)(=O)Nc2cccc(O)c2)cc1,0.992,0.6,0.8,x,x,40.0*,-43.7
CC1CCCN(S(=O)(=O)c2ccc3c(c2)CCN3C(=O)C2CCC2)C1 (configuration not stated),0.973,50.3*,2.7,0.1,1,i,0.1
c1ccc(CC2=NCCN2)cc1,1.14,1.04,-13.5,5.9,0.9,-4.5,x
O=c1c(O[C@@H]2O[C@H](CO)C(O)C2O)c(-c2ccc(O)c(O)c2)oc2cc(O)cc(O)c12 (some centres not stated),0.618,0.409,38.2,x,x,59.1*,4.3
CNC(=O)CSc1nc2nn(-c3ccccc3)c(=O)c-2c2n1CCCCC2,1.05,1.01,-4.9,4.7,1,-1.2,x
